Rows were chosen to be rich in hits. Some 2.1% of all compounds tested hit in one or more screens of this group.
APJ antagonist: antagonists of human apelin receptor APJ, primary screen, CHO-K1 cells, beta-arrestin complementation, luminescence | inhibition, % at 20 µM | 0.32% of 330,000 active | P35414;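 active = inhibition above about 40% at 20 µM, limit read from the data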;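 note: cells challenged with 10 nM apelin-13 agonist together with compound; plate controls were apelin-13 plus DMSO wells for no effect and DMSO wells lacking apelin-13 for full effect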
APJ ag: agonists of human apelin receptor APJ, primary screen, CHO-K1 cells, PathHunter beta-arrestin, luminescence | P35414 | 0% DMSO wells, 100% apelin | activation, % at 20 µM | 0.11% of 330,000 active;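 active = activation more than six SD over the plate average, tested at 20 µM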;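 note: 0% = DMSO alone and 100% = apelin-13 at 10 nM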
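Assay system: CHO-K1 cells stably expressing ProLink-tagged human APJ and arrestin–beta-gal acceptor. Compound dosing: 20 µM single point, 1% DMSO. Times: 16-18 h seeding, 90 min dark compound exposure, 60 min detection. Detection: beta-gal luminescence. Evaluation: APJ–arrestin association signal. Controls: negative DMSO alone, positive Apelin-13 at 10 nM.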
EBI2 block: EBI2 receptor antagonists, beta-arrestin recruitment, primary screen, cell-based, luminescence, 7a,25-OHC stimulation, uHTS. G-protein coupled receptor 183 (Homo sapiens), P32249. 0.81% of 360,000 active. 7a,25-OHC stimulated. inhibition, % at 5 µM. AID 651636, 2012; in the data active = inhibition above about 38%;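 note: enzyme fragment complementation signal reports receptor beta-arrestin coupling in cells; 0% = agonist plus DMSO wells and 100% = wells without agonist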
Target sequence (P32249 whole entry, looked up, the tested form may be a part): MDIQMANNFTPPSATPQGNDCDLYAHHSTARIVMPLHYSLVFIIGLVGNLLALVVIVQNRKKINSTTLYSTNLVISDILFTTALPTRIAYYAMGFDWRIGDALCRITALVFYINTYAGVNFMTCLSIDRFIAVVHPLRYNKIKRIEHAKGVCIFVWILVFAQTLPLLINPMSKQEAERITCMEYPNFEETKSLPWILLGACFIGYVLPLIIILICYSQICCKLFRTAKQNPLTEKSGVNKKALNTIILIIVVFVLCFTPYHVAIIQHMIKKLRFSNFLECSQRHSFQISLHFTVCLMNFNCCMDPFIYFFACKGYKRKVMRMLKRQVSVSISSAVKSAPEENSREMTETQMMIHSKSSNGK
HTR2A ag: mouse Htr2a agonists via beta-arrestin recruitment, primary screen, cell-based, luminescence; 5-hydroxytryptamine receptor 2A (Mus musculus), P35363; CHO-K1 mHTR2A beta-arrestin complementation; percent of 30 µM serotonin response; activation, % at 7.6 µM; 0.66% of 360,000 active; AID 624169, 2012;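 active = activation above a run cutoff, the mean activation of all tested compounds plus 3 SD, cut at about 14% in these data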;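 note: 0% = plate median of compound wells and 100% = 30 µM serotonin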
CCR6 antagonist: CCR6 receptor antagonists, primary screen, cell-based, CHO-K1, luminescence, beta-arrestin, uHTS | C-C chemokine receptor type 6 (Homo sapiens), P51684 | CHO-K1 CCR6 PathHunter beta-arrestin, CCL20-stimulated | inhibition, % at 20 µM | 0.49% of 340,000 active | AID 493098, 2011;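 active = compounds whose inhibition of the agonist-driven luminescence signal at 20 µM reaches about 50%, limit read from the data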;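 note: cells stimulated with CCL20 at 14 nM final; plate controls were DMSO with CCL20 for no effect and DMSO without agonist for full effect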
CXCR6 inh: CXCR6 receptor inhibitors, primary screen, cell-based, beta-arrestin, luminescence, CHO-K1 PathHunter, 1536-well; 0.36% of 360,000 active; inhibition, % at 20 µM; in the data active = inhibition above about 34%, passing the limit was not always enough;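 note: antagonist mode with CXCL16 agonist at 10 nM final; 0% = 10 nM CXCL16 with DMSO and 100% = unstimulated wells without agonist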
Target sequence (O00574 whole entry, looked up): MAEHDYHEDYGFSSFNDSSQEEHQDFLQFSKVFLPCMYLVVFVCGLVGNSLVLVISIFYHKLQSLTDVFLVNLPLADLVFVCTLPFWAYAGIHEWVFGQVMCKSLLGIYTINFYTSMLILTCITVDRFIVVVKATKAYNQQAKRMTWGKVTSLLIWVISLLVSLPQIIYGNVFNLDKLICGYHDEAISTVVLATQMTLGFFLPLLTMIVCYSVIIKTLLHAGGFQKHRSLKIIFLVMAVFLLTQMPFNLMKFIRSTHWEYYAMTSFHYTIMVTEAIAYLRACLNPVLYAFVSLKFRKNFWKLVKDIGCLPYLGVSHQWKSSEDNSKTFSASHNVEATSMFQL
* hit, by the source's call; nt = no result shown.

SMILES | APJ antagonist | APJ ag | EBI2 block | HTR2A ag | CCR6 antagonist | CXCR6 inh
O=C(c1ccco1)N1CCN(C(=S)Nc2ccccc2Cl)CC1 | 6.6 | -4.8 | 0.4 | 15.1* | 1.7 | 8.7
Cc1ccc(NC(=O)Cn2nnc(C(=O)NCc3cccs3)c2N)cc1 | 8.5 | -2.0 | -13.8 | -0.6 | -1.6 | 1.5
O=C(COC(=O)c1ccc(O)cc1O)NC(=O)NCc1ccccc1 | 8.5 | -3.1 | -7.2 | -1.9 | 1.5 | -15.2
Cc1ccc(S(=O)(=O)c2c(N)n(/N=C/c3ccco3)c3nc4ccccc4nc23)cc1C | -12.8 | 3.2 | 46.1* | 5.5 | 7.0 | 6.7
Cc1ccc(-c2csc(NC(=O)CSc3ncn(-c4ccccc4)n3)n2)cc1 | 3.5 | -2.0 | -1.3 | 0.2 | -4.4 | -2.6
COc1ccc(C(=O)/C=C/C(=O)N(CC(=O)NC2CCCCC2)Cc2ccccc2)c(O)c1 | nt | nt | 16.1 | -4.6 | 97.4* | 71.0*
CCS(=O)(=O)c1ncc(Cl)c(C(=O)Nc2ccc(C)cc2)n1 | 37.7 | -5.0 | 52.6* | -0.5 | 35.9 | 11.6
Cc1nc2scc(-c3ccccc3)c2c(=O)n1N=C1C=CC(=O)C=C1 | -0.8 | -0.8 | nt | nt | 99.2* | nt
Cc1cc(N(C)/N=C/c2ccccc2O)nc(-c2ccccc2O)n1 | 12.5 | -1.0 | 13.2 | 1.5 | 56.0* | 42.0*
N#C/C(=C\c1ccc(-c2cccc([N+](=O)[O-])c2)o1)C(=O)Nc1nc(-c2cccs2)cs1 | 30.5 | -7.1 | 4.1 | 1.6 | 83.6* | 30.2
FC(F)(F)c1cccc(CON=C2CCN(c3ncc(C(F)(F)F)cc3Cl)CC2)c1 | -12.1 | -3.6 | 14.3 | 2.5 | 28.7 | -1.5
CC(C)N(C)c1ncnc2c1ncn2[C@H]1CN(Cc2ccccc2)C[C@@H](CO)O1 | nt | nt | 16.2 | 1.2 | nt | -6.2
Cc1c(NC(=O)CSc2nnc(-c3ccncc3)n2C)c(=O)n(-c2ccccc2)n1C | nt | nt | 3.1 | 3.0 | nt | -2.9
C/C(=N\Nc1ncc(Cl)cc1Cl)c1ccccn1 | nt | nt | 55.9* | -6.6 | 30.9 | 49.6*
COCc1cc(=O)[nH]c(SCCS(=O)(=O)c2ccc(Cl)cc2Cl)n1 | -2.2 | -1.1 | -13.9 | -2.0 | 12.4 | 12.0
CN(CC(=O)NCCc1ccc(S(N)(=O)=O)cc1)S(=O)(=O)/C=C/c1ccccc1 | 8.4 | -2.6 | -2.5 | 6.8 | 10.2 | -1.0
COC(=O)C1=C(C)N(Cc2ccc(C)cc2)C(=O)/C1=C\c1ccc(O)c(OC)c1 | 14.2 | -0.6 | 7.1 | 2.0 | 34.5 | 36.3*
COc1ccc(CC(=O)Nc2ccc(N3CCOCC3)cc2)cc1S(=O)(=O)N1CCOCC1 | 7.3 | -2.9 | 3.3 | -0.8 | 5.4 | 5.4
COc1ccccc1NC(=O)CC1S/C(=N/N=C(\C)C2CCCCC2)NC1=O (stereo not drawn) | 11.4 | 1.3 | -3.8 | 5.5 | 13.5 | 1.3
CCOc1ccc2c(c1)C(=NNC(=O)c1ccncc1)c1cc(OCC)ccc1-2 | 57.5* | -12.1 | 8.3 | 0.4 | 39.8 | 33.5
CCCCNC(=O)c1ccc2nc(CC)c(N(C)Cc3ccc(OC)cc3)n2c1 | nt | nt | 10.1 | -6.4 | nt | -0.3
COc1ccc(C(=O)O/N=C/c2c(C(F)(F)F)nn(C)c2SCc2ccccc2Cl)cc1 | 15.0 | -3.2 | 50.4* | 1.9 | 12.1 | 2.3
COc1ccc(Cl)cc1Cn1c(C)c(C(=O)NCc2ccc3c(c2)OCCO3)sc1=O | nt | nt | 9.8 | -7.0 | nt | 14.2
CS(=O)(=O)c1ncc(Cl)c(C(=O)Nc2ccc3ccccc3c2)n1 | nt | nt | 56.9* | -6.8 | 81.4* | 69.7*
Cc1nc2ccc(C(=O)N/N=C/c3cc([N+](=O)[O-])ccc3O)cc2[nH]1 | 20.4 | -3.0 | 1.7 | 3.2 | 59.2* | 9.6
SMILES | APJ antagonist | APJ ag | EBI2 block | HTR2A ag | CCR6 antagonist | CXCR6 inh
CN(C)CCCN(C(=O)CCOc1ccccc1)c1nc2c(F)cccc2s1 | nt | nt | 47.6* | 13.9 | 20.4 | 13.1
N#C/C(C(=O)Nc1ccc(Cl)cc1)=C(/S)Nc1ccccc1 | 0.5 | 1.8 | 56.7* | 5.8 | 8.5 | 0.8
Cc1cccc(N2CCN(C(=O)c3cccs3)CC2)c1C | -12.0 | -1.7 | -43.5 | 2.6 | 12.6 | 6.3
N#Cc1c(N)nc(SCC(=O)OCc2ccccc2)c(C#N)c1-c1ccco1 | 21.2 | -1.5 | 8.6 | -0.6 | 18.0 | 11.8
O=C(Nc1c2c(nn1-c1ccc(F)cc1)CS(=O)C2)c1ccc(Br)o1 (stereo not drawn) | -2.8 | -4.1 | 8.5 | -5.6 | 5.3 | 4.1
O=C(O)c1[nH]c2ccc(Cl)cc2c1CC(=O)N1CCN(C(=O)c2ccco2)CC1 | -3.5 | -2.4 | -1.3 | 4.8 | 8.0 | -3.8
Cc1ccc(/C=C/C(=O)NCCc2ccccc2)o1 | 14.7 | -2.9 | 6.3 | 3.6 | 83.2* | 6.7
CC(=O)N(C1=C(Cl)C(=O)c2ccccc2C1=O)C1CCCCC1 | -9.7 | 7.8 | 7.9 | -0.4 | 115.1* | 39.8*
COc1cc(/C=C2/C(=O)c3cccc([N+](=O)[O-])c3C2=O)c(Br)cc1O | nt | nt | 22.6 | -1.1 | 97.3* | 86.4*
CC(=O)NC(c1ccc(F)c(F)c1)c1nc(-c2ccc(C)c(C)c2)cs1 (stereo not drawn) | nt | nt | 0.6 | -1.5 | nt | 2.1
O=C(Nc1ccc(N2CCOCC2)cc1)NC1CCCCC1 | 26.0 | 0.7 | -1.2 | 15.5* | 10.0 | -7.7
Nc1c(O)ccc2c1C(=O)c1ccccc1C2=O | nt | nt | nt | nt | 50.1* | nt
COc1ccc(-n2c(Cc3cccn3C)nnc2SCC(=O)Nc2ccccc2F)cc1 | -50.7 | -1.2 | 36.3 | 0.5 | 16.0 | -0.7
C=C(C)c1cccc(C(C)(C)NC(=O)NCc2ccc(OC)c(OC)c2)c1 | -2.5 | -4.7 | 4.5 | 24.0* | 10.3 | -14.2
CCOc1ccc2oc(C(=O)N3CCN(Cc4ccccc4)CC3)c(C)c2c1 | 8.1 | -0.4 | 44.1* | -3.5 | 4.9 | 0.2
Cc1n[nH]c(C)c1Sc1ccccc1[N+](=O)[O-] | 3.7 | -3.2 | 9.3 | -1.7 | 11.2 | 9.1
Cc1ccc(C2=NN(C(=O)CCl)C(c3ccco3)C2)o1 (stereo not drawn) | -19.3 | 0.6 | 5.2 | -0.5 | 12.9 | 0.1
CN1CCN(Cc2nc(N)nc(Nc3ccc4c(c3)OCCO4)n2)CC1 | -7.5 | -5.1 | 1.0 | -3.8 | 2.2 | 0.4
COCCCn1c(SCc2cccc(C(F)(F)F)c2)nc2cc(OC)c(OC)cc2c1=N | 12.9 | -1.3 | 57.0* | -4.3 | 16.6 | 1.7
O=[N+]([O-])c1ccccc1S(=O)(=O)Nc1cccc(-c2ccc3nncn3n2)c1 | 4.5 | -2.5 | 0.0 | -5.1 | 11.6 | -4.2
COc1ccc(S(=O)(=O)N2CCc3ccccc32)cc1C(=O)Nc1ccc(NC(C)=O)cc1 | 6.2 | -0.4 | 12.6 | -4.1 | 8.4 | 1.2

High-throughput results as filed in PubChem BioAssay.
